CHT block: inhibits the human high affinity choline transporter. Q9GZV3. CHT-expressing cells, membrane potential dye, choline response; active compounds read low. B-score at 10 µM. hit rate 0.86% among 310,000;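 active = B-score over 3 SD under the library average, and starting fluorescence ratio not unusually high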;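 note: choline stimulus applied at its EC90 after an EC20 pre-addition; B-score computed on integrated fluorescence ratio after choline addition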
CHT allo act: human CHT allosteric activation; Q9GZV3; CHT-expressing cells, membrane potential dye, choline EC20; active compounds read high; LV-AA mutant CHT in HEK293 cells; B-score at 10 µM; hit rate 0.49% among 310,000; AID 488977;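 active = initial fluorescence not abnormally high and integrated response B-score, plate-corrected, over 3 SD above library mean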
Rad51 HR inh: Rad51 (human) homologous recombination inhibition. Q06609. hRad51 DNA strand exchange, fluorescence dequenching. inhibition, % at 10 µM. hit rate 0.085% among 200,000;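 active = inhibition above 40% at the single screening dose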;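 note: 0% = DMSO control wells and 100% = blanks with heterologous ssDNA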
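Material: human Rad51–ssDNA filaments; Probe or stimulus: labelled 47-mer dsDNA for strand exchange; Doses: single 10 µM dose; Incubation: 37 °C 15-min filament assembly, 30-min compound preincubation, 15-min exchange; Technique: FRET fluorescence dequenching, excitation 485 nm, emission 520 nm; Measure: Fluorescence-based percent inhibition, control- and blank-normalised; Benchmarks: plate control and blank wells.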
Cl transport mod: KCC2 (human) Cl- transport modulation; KCC2 cells, thallium flux FluoZin-2 fluorescence; B-score of Tl+ flux slope (higher = more flux/activation; lower = inhibition) at 10 µM; hit rate 2.2% among 190,000; AID 1456;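 active = thallium flux slope and its plate-corrected score both differing from the plate sample mean at a set confidence after two filtering rounds, in either direction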;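 note: slope of fluorescence scaled to starting intensity during 10 to 20 s after thallium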
KCC2 secondary: confirmation of human KCC2 transport modulators; shares compounds with Cl transport mod; AID 1713; HEK293-KCC2, thallium flux, FluoZin2 fluorescence; active compounds read high; normalised thallium flux (F/F0 slope) at 10 µM; hit rate 15% among 3,700;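 active = thallium flux slope above the same plate's solvent-only control mean plus 3 SD; inconclusive = the two replicate wells disagree; inactive = no significant difference from solvent-only control wells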
KCC2 bumet counter: thallium flux persisting under bumetanide in KCC2 cells, counter-screen secondary assay; shares compounds with Cl transport mod; HEK293-KCC2 + bumetanide/ouabain, thallium flux FluoZin2; active compounds read high; normalized thallium flux at 10 µM; hit rate 49% among 3,700; AID 1714;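 active = thallium entry rate above the same plate's blocked-transporter control wells by more than 3 SD; inconclusive = the two repeat wells disagree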;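 note: raw slope of fluorescence over initial fluorescence between 10 and 20 s after thallium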
KCC2 secondary2: KCC2 (human) modulation, second secondary assay. hit rate 23% among 3,700. AID 1715. HEK293-KCC2, thallium flux FluoZin2 fluorescence; actives lie on both sides; F/F0 rise rate, 10–20 s post-thallium. normalized thallium flux at 10 µM. shares compounds with Cl transport mod;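 active = thallium flux slope more than 3 SD above or below the plate's solvent-only control mean, mostly below; inconclusive = the two repeat wells disagreed; inactive = no significant shift from solvent-only controls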;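 note: raw slope with 0.1% DMSO as baseline and bumetanide as block control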
HEK293 Tl flux: counter-screen for KCC2 modulators: effect in parental HEK293 cells | thallium flux rate (normalised fluorescence) at 10 µM | shares compounds with Cl transport mod | thallium flux FluoZin2, ouabain; baseline-ratio fluorescence slope, 10–20 s after thallium | AID 1716 | hit rate 46% among 3,700;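 active = thallium flux rate significantly above the same plate's solvent-only control wells, beyond their mean plus 3 SD; inconclusive = the two replicate wells gave conflicting results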
KCC2 retest ouab: KCC2 (human) modulation, ouabain retest; shares compounds with Cl transport mod; HEK293-KCC2, thallium flux FluoZin2 fluorescence; bidirectional: low = inhibitor, high = activator; raw Tl+ flux slope (below DMSO = inhibition, above = activation) at 10 µM; hit rate 48% among 3,700; AID 1717;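 active = thallium flux slope beyond 3 SD from same-plate DMSO control mean in most replicates, usually higher, sometimes lower; inconclusive = repeat tests gave conflicting results; inactive = no significant difference from controls in most replicates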;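 note: slope of initial-normalized fluorescence between seconds 10 and 20 after thallium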
HEK counter2: counter-screen for KCC2 modulators: effect in parental HEK293 cells; thallium flux slope at 10 µM; shares compounds with Cl transport mod; thallium flux FluoZin-2 fluorescence slope; hit rate 33% among 3,700;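 active = thallium flux slope above the same plate's solvent-control mean plus 3 SD in both duplicate wells; inconclusive = duplicate wells that disagreed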;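 note: run without ouabain in cells lacking the KCC2 cotransporter; slope of fluorescence scaled to its starting value between 10 and 20 s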
Numbers without * were called inactive; i = inactive; ? = inconclusive; . = no result given. Shown are actives, neighbours in structure and some others; about 2.6% of the full set was active somewhere.

SMILES	CHT block	CHT allo act	Rad51 HR inh	Cl transport mod	KCC2 secondary	KCC2 bumet counter	KCC2 secondary2	HEK293 Tl flux	KCC2 retest ouab	HEK counter2
C=CS(=O)(=O)c1sc(Cl)c(N2CCOCC2)c1[N+](=O)[O-]	.	.	6.8	-3.64*	.	.	.	.	.	.
Cc1nc(C(=O)NNC(=O)c2cccc(Cl)c2)c(C(F)(F)F)o1	i	i	-5.6	11.3*	0.0126*	0.0192*	0.0328	?	0.0232	0.0115*
CCOC(=O)c1cnc2c(ccc3ccccc32)c1NCCO	i	i	13.7	-0.0309	.	.	.	.	.	.
CSc1nnc(-c2ccc(F)cc2)o1	i	i	-8.2	1.62	.	.	.	.	.	.
CC(C)(C)/C(O)=C(/C#N)c1nc2ccccc2[nH]1	i	i	1.7	.	.	.	.	.	.	.
COc1cccc(OCc2cc(C(=O)NCCN3CCCCC3CO)no2)c1 (stereo not drawn)	i	i	.	.	.	.	.	.	.	.
CCCc1cc(=O)oc2c3c(cc(OCC(=O)NCCCn4ccnc4)c12)OC(C)(C)CC3	i	i	.	.	.	.	.	.	.	.
Cc1ccccc1-n1c(-c2ccc3ccccc3n2)n[nH]c1=S	i	i	-0.8	10.8*	0.0109	0.0227*	0.0354	?	?	0.0132
CCc1cc(=O)oc2cc(C)cc(OCC(=O)NCCCn3ccnc3)c12	i	i	.	.	.	.	.	.	.	.
Cc1ccc(N(CC(=O)Nc2c(C)n(C)n(-c3ccccc3)c2=O)S(C)(=O)=O)c(C)c1	i	i	-127.7	-0.046	.	.	.	.	.	.
COC(=O)C1=C(C(=O)OC)C(c2cc(Cl)ccc2O)c2sc(=O)[nH]c2S1 (stereo not drawn)	i	i	-2.3	-4.44*	0.00747	0.00415	?	?	0.0138*	?
CC(C)n1c(SCC(=O)NCc2ccco2)nc2c1c(=O)n(C)c(=O)n2C	i	i	-3.0	-0.00696	.	.	.	.	.	.
CCNC(=S)N=Nc1c(O)n(Cc2ccc(Cl)cc2)c2ccccc12	i	i	.	13.9*	0.0116*	0.0711*	0.0296	0.0305*	0.0406*	0.0113*
O=C(Nc1ccccc1)c1ccc(NCCc2ccccc2)c([N+](=O)[O-])c1	i	i	-320.0	-1.75	.	.	.	.	.	.
Cc1csc(NC(=O)CSc2nnc(-c3cccs3)n2C)n1	i	i	-5.3	-3.01*	0.00779	0.00643	0.0324	0.00677	0.0204	0.0107
S=c1[nH]c(-c2ccccc2)cn1/N=C/c1cccc2ccccc12	i	i	11.5	57.8*	0.00792	0.0792*	0.0774*	0.0778*	0.0863*	0.0698*
CC(/C=C/c1ccccc1F)=N\NC(=O)c1ccc(Cl)cc1	i	i	0.9	6.21*	0.0238*	0.0201*	?	0.0152*	0.0217*	0.0195*
CCCc1cc(=O)oc2cc(C)cc(OCC(=O)Nc3ccc(S(N)(=O)=O)cc3)c12	i	i	.	.	.	.	.	.	.	.
CCCCCCCCCCNC(=O)C(=O)Nc1ccccn1	i	i	4.1	.	0.0111	0.00678	0.0332	0.00981*	0.0204	0.0133*
Cc1cc(/C=C2\SC(=S)NC2=O)c(C)n1C1CC1	i	i	.	5.55*	0.00859	0.0292*	0.0245*	0.0152*	0.0252*	0.0105*
COc1ccc(CC(=O)NCC(=O)NC(Cc2ccccc2)C(=O)O)cc1 (stereo not drawn)	i	i	.	.	.	.	.	.	.	.
Cc1nc(SCC(=O)NC(C)(C#N)C2CC2)c2c(-c3cccs3)csc2n1 (stereo not drawn)	i	i	14.5	5.09*	0.0111	0.0265*	0.0296	0.0127*	0.0335*	0.0115*
O=C(O)C(=O)/C(=C\c1cccc(Cl)c1)c1ccc2ccccc2n1	i	i	-20.6	11.2*	0.00622	0.0224*	0.033	0.0228*	?	0.0159*
O=C(CSc1nc2cc(Cl)ccc2s1)c1cc2ccccc2o1	i	i	.	4.47*	0.0251*	0.0551*	0.0388	0.0307*	0.0476*	0.0173*
CCn1c(=S)[nH]c2cc(Cl)ccc21	i	i	25.0	10.3*	?	0.0244*	?	0.0217*	0.0308*	0.0191*
SMILES	CHT block	CHT allo act	Rad51 HR inh	Cl transport mod	KCC2 secondary	KCC2 bumet counter	KCC2 secondary2	HEK293 Tl flux	KCC2 retest ouab	HEK counter2
Oc1c(Cl)cc(Cl)cc1/C=N/NC(=S)NC1CC2C=CC1C2 (stereo not drawn)	i	i	-6.2	9.22*	0.0083	0.0174*	0.028	0.0112*	?	0.00968
Cc1noc(C)c1CSc1ncnc2sc(C)c(C)c12	i	i	5.2	0.272	.	.	.	.	.	.
COc1ccc(-c2cc(C(=O)N3CCN(Cc4ccccc4)CC3)no2)cc1OC	i	i	-3.9	-3.35*	0.0173	?	0.0219*	0.00769	0.0143	0.0103
CCC(C)C(NC(=O)C(C)NC(=O)CNC(=O)OC(C)(C)C)C(N)=O (stereo not drawn)	i	i	-6.6	-0.215	.	.	.	.	.	.
CCOc1ccc(N=Nc2ccc(O)c3ncccc23)cc1	i	i	.	.	.	.	.	.	.	.
COc1cc(OC)cc(C(=O)Nc2nnc(-c3cccnc3)o2)c1	i	i	7.4	-1.62	.	.	.	.	.	.
O=C(/C=C/c1cccc([N+](=O)[O-])c1)Nc1cccc(NC(=O)c2cccs2)c1	i	i	-6.3	-4.6*	0.00715	?	0.0246*	0.0072	0.0155*	0.0104
COc1ccc(C(=O)c2ccc(Br)cc2)c2ccccc12	i	i	.	.	.	.	.	.	.	.
Cc1ccsc1/C=N/NC(=O)c1ccc([N+](=O)[O-])cc1	i	i	3.7	3.57*	0.0155	0.0156*	0.029	0.0107*	0.0188	0.0134*
CC12CCC(C)(c3nc4ccccc4nc31)C2(C)C	i	i	-4.2	-0.0604	.	.	.	.	.	.
O=C(OCC(=O)N1CCCc2ccccc21)c1ccc(Cl)nc1	i	i	22.2	1.01	.	.	.	.	.	.
NC(=S)Nc1ncc(C(F)(F)F)cc1Cl	i	i	-2.8	15.8*	0.00646	0.0586*	0.0473*	0.0357*	0.047*	0.0386*
O=C(Nc1cccnc1)Nc1ccc2c(c1)OCO2	i	i	7.1	.	0.00941	0.00613	0.0292	0.00757	0.0207	0.00933
CCn1nnnc1SCC(=O)Nc1nc(-c2cccs2)cs1	i	i	-0.6	-4.12*	0.00882	0.00629	?	0.00669	0.0135*	0.0101
CC#CC(=O)N1CCCC(C(=O)c2ccc(SC)cc2)C1 (stereo not drawn)	i	i	.	.	.	.	.	.	.	.
